Measurements as given in ChEMBL document CHEMBL3259541, “Synthesis and biological evaluation of antimetastatic agents predicated upon dihydromotuporamine C and its carbocyclic derivatives” (J Med Chem, 2014).
pIC50: −log10 of the molar value.

Key:
[1] = tested on: L3.6pl; assay: Effect on intracellular ceramide population in human L3.6PL cells assessed as sphingomyelin N16:0 level measured as contribution to total ceramide population at 0.6 uM after 48 hrs incubation by mass spectrometry analysis (reference value: 37.3%); assay type: functional
[2] = tested on: L3.6pl; assay: Effect on intracellular ceramide population in human L3.6PL cells assessed as sphingomyelin N20:0 level measured as contribution to total ceramide population at 0.6 uM after 48 hrs incubation by mass spectrometry analysis (reference value: 1.1%); assay type: functional
[3] = tested on: L3.6pl; assay: Effect on intracellular ceramide population in human L3.6PL cells assessed as sphingomyelin N14:0 level measured per mg of protein at 0.6 uM after 48 hrs incubation by mass spectrometry analysis (reference value: 0.12 +/- 0.03 nmol); assay type: functional
[4] = tested on: L3.6pl; assay: Effect on intracellular ceramide population in human L3.6PL cells assessed as sphingomyelin N15:0 level measured per mg of protein at 0.6 uM after 48 hrs incubation by mass spectrometry analysis (reference value: 0.09 +/- 0.02 nmol); assay type: functional
[5] = tested on: L3.6pl; assay: Effect on intracellular ceramide population in human L3.6PL cells assessed as sphingomyelin N16:1 level measured per mg of protein at 0.6 uM after 48 hrs incubation by mass spectrometry analysis (reference value: 0.24 +/- 0.04 nmol); assay type: functional
[6] = tested on: L3.6pl; assay: Effect on intracellular ceramide population in human L3.6PL cells assessed as sphingomyelin N16:0 level measured per mg of protein at 0.6 uM after 48 hrs incubation by mass spectrometry analysis (reference value: 3.21 +/- 0.90 nmol); assay type: functional
[7] = tested on: L3.6pl; assay: Effect on intracellular ceramide population in human L3.6PL cells assessed as sphingomyelin N17:0 level measured per mg of protein at 0.6 uM after 48 hrs incubation by mass spectrometry analysis (reference value: 0.09 +/- 0.03 nmol); assay type: functional
[8] = tested on: L3.6pl; assay: Effect on intracellular ceramide population in human L3.6PL cells assessed as sphingomyelin N18:0 level measured per mg of protein at 0.6 uM after 48 hrs incubation by mass spectrometry analysis (reference value: 0.38 +/- 0.11 nmol); assay type: functional
[9] = tested on: L3.6pl; assay: Effect on intracellular ceramide population in human L3.6PL cells assessed as sphingomyelin N20:0 level measured per mg of protein at 0.6 uM after 48 hrs incubation by mass spectrometry analysis (reference value: 0.09 +/- 0.03 nmol); assay type: functional
[10] = tested on: L3.6pl; assay: Effect on intracellular ceramide population in human L3.6PL cells assessed as sphingomyelin N21:0 level measured per mg of protein at 0.6 uM after 48 hrs incubation by mass spectrometry analysis (reference value: 0.03 +/- 0.01 nmol); assay type: functional
[11] = tested on: L3.6pl; assay: Effect on intracellular ceramide population in human L3.6PL cells assessed as sphingomyelin N22:2 level measured per mg of protein at 0.6 uM after 48 hrs incubation by mass spectrometry analysis (reference value: 0.02 +/- 0.00 nmol); assay type: functional
[12] = tested on: L3.6pl; assay: Effect on intracellular ceramide population in human L3.6PL cells assessed as sphingomyelin N22:1 level measured per mg of protein at 0.6 uM after 48 hrs incubation by mass spectrometry analysis (reference value: 0.23 +/- 0.07 nmol); assay type: functional
[13] = tested on: L3.6pl; assay: Effect on intracellular ceramide population in human L3.6PL cells assessed as sphingomyelin N22:0 level measured per mg of protein at 0.6 uM after 48 hrs incubation by mass spectrometry analysis (reference value: 0.30 +/- 0.10 nmol); assay type: functional
[14] = tested on: L3.6pl; assay: Effect on intracellular ceramide population in human L3.6PL cells assessed as sphingomyelin N23:2 level measured per mg of protein at 0.6 uM after 48 hrs incubation by mass spectrometry analysis (reference value: 0.03 +/- 0.02 nmol); assay type: functional
[15] = tested on: L3.6pl; assay: Effect on intracellular ceramide population in human L3.6PL cells assessed as sphingomyelin N23:1 level measured per mg of protein at 0.6 uM after 48 hrs incubation by mass spectrometry analysis (reference value: 0.13 +/- 0.05 nmol); assay type: functional
[16] = tested on: L3.6pl; assay: Effect on intracellular ceramide population in human L3.6PL cells assessed as sphingomyelin N23:0 level measured per mg of protein at 0.6 uM after 48 hrs incubation by mass spectrometry analysis (reference value: 0.08 +/- 0.04 nmol); assay type: functional
[17] = tested on: L3.6pl; assay: Effect on intracellular ceramide population in human L3.6PL cells assessed as sphingomyelin N24:3 level measured per mg of protein at 0.6 uM after 48 hrs incubation by mass spectrometry analysis (reference value: 0.05 +/- 0.02 nmol); assay type: functional
[18] = tested on: L3.6pl; assay: Effect on intracellular ceramide population in human L3.6PL cells assessed as sphingomyelin N24:2 level measured per mg of protein at 0.6 uM after 48 hrs incubation by mass spectrometry analysis (reference value: 0.25 +/- 0.09 nmol); assay type: functional
[19] = tested on: L3.6pl; assay: Effect on intracellular ceramide population in human L3.6PL cells assessed as sphingomyelin N24:1 level measured per mg of protein at 0.6 uM after 48 hrs incubation by mass spectrometry analysis (reference value: 0.85 +/- 0.38 nmol); assay type: functional
[20] = tested on: L3.6pl; assay: Effect on intracellular ceramide population in human L3.6PL cells assessed as sphingomyelin N24:0 level measured per mg of protein at 0.6 uM after 48 hrs incubation by mass spectrometry analysis (reference value: 0.22 +/- 0.06 nmol); assay type: functional
[21] = tested on: L3.6pl; assay: Effect on intracellular ceramide population in human L3.6PL cells assessed as sphingomyelin N25:1 level measured per mg of protein at 0.6 uM after 48 hrs incubation by mass spectrometry analysis (reference value: 0.02 +/- 0.02 nmol); assay type: functional
[22] = tested on: L3.6pl; assay: Effect on intracellular ceramide population in human L3.6PL cells assessed as sphingomyelin N26:1 level measured per mg of protein at 0.6 uM after 48 hrs incubation by mass spectrometry analysis (reference value: 0.01 +/- 0.00 nmol); assay type: functional
[23] = tested on: CHO-MG; assay: Cytotoxicity against polyamine transporter deficient CHO-MG cells assessed as cell growth after 48 hrs incubation by MTS assay in presence of 1 mM aminoguanidine; assay type: ADME, cell-based; conditions: Cricetulus griseus
Outline: (§1)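 CHO and polyamine-transport-deficient CHO-MG* cells pretreated 24 h with 1 mM aminoguanidine, then exposed to compound for 48 h at 37 °C. Triplicate. IC50 taken as 50% growth inhibition. PTS selectivity expressed as the CHO-MG*/CHO IC50 ratio.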

[24] = tested on: polyamine transporter; assay: Selectivity ratio of IC50 for polyamine transporter deficient CHO-MG cells to IC50 for CHO cells by MTS assay; assay type: ADME, cell-based, Cricetulus griseus; conditions: chinese hamster, polyamine transporter deficient CHO-MG cells and CHO cells; read-out: Ratio IC50; outline: as §1
[25] = Cytotoxicity against human L3.6PL cells assessed as inhibition of cell growth after 48 hrs incubation by MTS assay in presence of 250 uM aminoguanidine treated 24 hrs prior compound addition; assay type: functional, cell-based; conditions: for pIC50: Homo sapiens, L3.6pl
Outline: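 L3.6pl cells pretreated 24 h with 250 μM aminoguanidine, then incubated with compound for 48 h at 37 °C. Triplicate. IC50 is the concentration giving 50% growth inhibition and IC5 the concentration giving 5% inhibition, both versus untreated control.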

[26] = tested on: L3.6pl; assay: Effect on intracellular ceramide population in human L3.6PL cells assessed as ceramide N16:0 to N22:1 ratio measured at 0.6 uM after 48 hrs incubation by mass spectrometry analysis (reference value: 5.8 no_unit)

Row | SMILES | Activity [1] | Activity [2] | Activity [3] | Activity [4] | Activity [5] | Activity [6] | Activity [7] | Activity [8] | Activity [9] | Activity [10] | Activity [11] | Activity [12] | Activity [13] | Activity [14] | Activity [15] | Activity [16] | Activity [17] | Activity [18] | Activity [19] | Activity [20] | other results
1 | Cl.NCCCNCCCNCC1CCCCCCCCCCCCCC1 | 38.4% | 1.5% | 0.2 nmol | 0.17 nmol | 0.34 nmol | 4.36 nmol | 0.16 nmol | 0.54 nmol | 0.15 nmol | 0.04 nmol | 0.03 nmol | 0.3 nmol | 0.46 nmol | 0.02 nmol | 0.17 nmol | 0.1 nmol | 0.06 nmol | 0.31 nmol | 1.1 nmol | 0.25 nmol | Activity [21]: 0.03 nmol; Activity [22]: 0.01 nmol; pIC50 [23]: 4.06; selectivity ratio [24]: 1; IC5 [25]: 80 µM; pIC50 [25]: 4.05; Ratio [26]: 8.4
2 | Cl.NCCCNCCCN1CCCCCCCCCCCCCC1 | 20.3% | 0.6% | 0.24 nmol | 0.15 nmol | 0.31 nmol | 4.01 nmol | 0.14 nmol | 0.47 nmol | 0.14 nmol | 0.04 nmol | 0.02 nmol | 0.26 nmol | 0.4 nmol | 0.02 nmol | 0.15 nmol | 0.09 nmol | 0.06 nmol | 0.27 nmol | 0.99 nmol | 0.21 nmol | Activity [21]: 0.03 nmol; Activity [22]: 0.01 nmol; pIC50 [23]: 5.53; selectivity ratio [24]: 1; IC5 [25]: 0.6 µM; pIC50 [25]: 6.00; Ratio [26]: 1.1
